PKA-R1A act = activates the PKA-R1A holoenzyme complex; PKA-R1A dissociation, Cy5-IP20 fluorescence polarization; scaled: DMSO 0%, 113 µM cGMP 100%; activation, % at 11.4 µM; 0.083% of 340,000 active; AID 504707;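 active = percent activation above the mean of all tested compounds plus 3 SD, cut at about 19% in these data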;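 also: higher means more PKAc released from R1A so a rise in polarization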
CTSL1 counter = counter-screen for PFM18AAP inhibitors: inhibitors of F. hepatica cathepsin L1; recombinant F. hepatica cathepsin L1, Z-Leu-Arg-MCA fluorescence; 0.49% of 300,000 active; inhibition, % at 5.96 µM;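 active = inhibition above the mean of all tested compounds plus 3 SD, set per screening campaign, cut at about 17% in these data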;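 also: 0% = plate median of test compound wells and 100% = 1 µM Z-Phe-Ala-diazomethylketone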
UCH37 inh = human UCH37 deubiquitinating enzyme inhibition; Q9Y5K5; purified proteasome/UCH37, Ub-AMC cleavage fluorescence; inhibition, % (concentration not given with the values); 0.33% of 330,000 active;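 active = mean inhibition over replicate wells above about 20%, limit read from the data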;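 also: 0% = compound-free wells with enzyme and 100% = wells lacking proteasome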
Target sequence (Q9Y5K5 whole entry, looked up): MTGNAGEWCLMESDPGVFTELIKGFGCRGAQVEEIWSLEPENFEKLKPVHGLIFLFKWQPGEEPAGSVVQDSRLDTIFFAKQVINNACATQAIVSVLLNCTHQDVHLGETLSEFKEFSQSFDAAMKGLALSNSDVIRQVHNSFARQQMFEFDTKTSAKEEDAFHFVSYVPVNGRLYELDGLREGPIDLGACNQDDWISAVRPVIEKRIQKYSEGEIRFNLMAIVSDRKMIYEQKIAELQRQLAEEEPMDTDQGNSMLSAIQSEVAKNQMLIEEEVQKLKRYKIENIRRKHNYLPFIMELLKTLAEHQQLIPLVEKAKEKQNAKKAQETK
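Schedule: 30 min plus 25 min, room temperature / Material: human UCH37 within purified proteasomes / Technique: AMC fluorescence intensity at 355/460 nm / Buffer or medium: pH 7.4 Tris-HCl (50 mM) with ovalbumin, ATP-MgCl2, DTT / Controls: wells without proteasome as full block, compound-free enzyme plus substrate as uninhibited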
PKA-R2B activ = PKA-R2B complex activation | 0.079% of 340,000 active | activation, % at 11.4 µM | PKA-R2B holoenzyme dissociation, Cy5-IP20 fluorescence polarization; R2B truncated from residue 108, S112A mutant; 0% DMSO only, 100% 113 µM cGMP | P22694+P31323 | AID 504700;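 active = activation above a cutoff set at the mean over all compounds plus 3 SD, cut at about 18% in these data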;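 also: higher means more holoenzyme dissociation and a rise in polarization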
aDG glyco act = alpha-DG glycosylation activation. 0.22% of 360,000 active. AID 624168. activation, % at 10 µM. Pro5-aDG cells, alpha-DG glycosylation AlphaScreen (IIH6); 0% Pro5, 100% B10-LARGE cell signal;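 active = activation of at least 8% versus controls, or a plate z-score of at least 8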;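 also: Pro5 are CHO cells carrying HIG-tagged alpha-DG that lacks glycosylation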
R1A FP artifact = counter-screen for PKA-R1A activators: fluorescence polarization artifacts; Cy5-IP20 peptide alone, fluorescence polarization artifact counterscreen; activation, % at 11.4 µM; 7% of 280 active; shares compounds with PKA-R1A act;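 active = mean activation over triplicate runs exceeds the adjusted cutoff derived for the parent primary screen, cut at about 19% in these data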;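 also: no PKA protein present so any polarization rise reflects compound interference; 0% = tracer peptide mix alone and 100% = mix with added PKA catalytic subunit; higher means stronger polarization artifact and likely false positive in parent screen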
PKA-R1A act conf = PKA-R1A complex activation, confirmation | activation, % at 11.4 µM | shares compounds with PKA-R1A act | 9% of 280 active | Cy5-IP20 fluorescence polarization, PKA-R1A holoenzyme dissociation;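 active = mean activation over replicate wells exceeds the adjusted hit threshold taken from the earlier primary screen, cut at about 20% in these data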;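 also: 0% = holoenzyme mix with DMSO only and 100% = cGMP-activated control wells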
Numbers without * were called inactive; . = no result shown. In the library only some 0.94% were active in any assay of this set; here they are far more common.

SMILES	PKA-R1A act	CTSL1 counter	UCH37 inh	PKA-R2B activ	aDG glyco act	R1A FP artifact	PKA-R1A act conf
CC(C)c1ccc(OCc2cccc(C(=O)NN=Cc3cccnc3)c2)cc1	.	.	3	.	.	.	.
N#C/C(=C\c1ccc2c(c1)OCO2)C(N)=S	.	1	4	.	0	.	.
COc1ccc(C)cc1NC(=O)C(OC(=O)CNC(=O)c1ccc(Oc2ccccc2)cc1)c1ccccc1 (centres undefined)	-4	16	2	-4	0	.	.
O=C(NN=Cc1ccco1)c1ccc(C(=O)NN=Cc2ccco2)o1	.	.	10	.	.	.	.
COCCn1c(N)c(N(Cc2ccccc2)C(=O)COc2ccc(F)cc2Cl)c(=O)[nH]c1=O	20*	-4	0	0	0	4	5
COC(=O)NN=Cc1ccc(OCCSc2ccc(Cl)cc2)c(OC)c1	.	.	-1	.	.	.	.
CC(C)(C)S(=O)(=O)c1cnc(-c2ccccn2)nc1N	20*	-1	4	-3	0	5	1
Cn1c(=O)[nH]c(=O)c2c1nc(N1CCNCC1)n2Cc1ccccc1Cl	-15	3	2	-2	0	.	.
O=C(NCc1ccccc1Cl)c1ccc(S(=O)(=O)Nc2cccc(C(F)(F)F)c2)cc1	22*	3	5	12	0	26*	22*
Cc1sc(N)nc1-c1ccccc1	21*	0	1	-2	0	1	0
Cc1c(-c2ccccc2)[n+](=O)c(-c2ccc(Cl)cc2)c(C)n1[O-]	19*	2	5	-3	0	5	3
O=C1Nc2ccccc2Cc2ccccc21	20*	.	.	-2	0	2	3
CCCCOc1ccc(C(=O)Nn2c(-c3cccs3)nc3ccccc3c2=O)cc1	19*	-2	-421	6	2	2	4
Cc1ccc(C(=O)c2ccccc2C(=O)OCC(=O)N2CCCC2)cc1	20*	.	-1	3	0	2	8
COc1cccc(CNCc2cc(OC)cc(OC)c2)c1	21*	-2	1	6	0	5	4
Cc1ccc(N=Nc2c(=O)[nH]n3c(C)cc(C)nc23)cc1	23*	1	8	3	2	6	6
CCN(CC)c1ccc(C=c2sc3nnc(-c4ccccc4Cl)n3c2=O)cc1	.	.	8	.	.	.	.
Cc1c(C(=O)Nc2ccc(Oc3ccccc3)cc2)sc2nc3n(c(=O)c12)CCC3	21*	0	3	1	3	-2	0
CC(=NNC(=O)c1ccc(C)cc1)c1c(C)[nH]n(-c2ccccc2)c1=O	.	.	-4	.	.	.	.
CCOC(=O)C(=O)N(Nc1ccc(C)cc1)c1ccc(C)cc1	-5	2	1	-2	0	.	.
COc1ccc(CNC(=O)CNC(=O)c2c(C)nn(C)c2Cl)cc1	19*	-1	4	0	0	5	3
COCCN(CCOc1cc(C)cc(C)c1)Cc1ccc(Cl)cc1	20*	3	3	1	0	-4	-2
O=S(=O)(c1ccc(Br)s1)N1CCN(CCc2ccccc2)CC1	19*	.	4	-9	0	0	3
O=S(=O)(NCc1ccccc1)c1ccc(Cl)cc1	-7	1	1	-2	0	.	.
CC(Nc1n[nH]c(=O)[nH]c1=O)C(=O)NN=Cc1ccccc1 (centres undefined)	.	.	3	.	.	.	.
SMILES	PKA-R1A act	CTSL1 counter	UCH37 inh	PKA-R2B activ	aDG glyco act	R1A FP artifact	PKA-R1A act conf
CC(C)CCOc1ccc(C(=O)N2CCCC2C(=O)O)cc1 (centres undefined)	20*	4	0	-2	0	3	2
CCOc1ccccc1C=Nn1c(C2CCCCC2)n[nH]c1=S	.	.	3	.	.	.	.
CC(=NNc1ncc(Cl)cc1Cl)c1ccc(S(=O)(=O)NCc2ccco2)cc1	.	.	8	.	.	.	.
COc1cccc(OC)c1CNC(=O)CCSCc1ccccc1F	-9	5	2	-6	0	.	.
CNC(=O)OCc1cocc1COC(=O)NC	.	.	.	.	0	.	.
Cc1nc(CC(=NNc2ccccc2)c2ccc(O)cc2O)cs1	.	.	8	.	.	.	.
ON=Cc1ccc(OCC(O)COc2ccc(C=NO)cc2)cc1 (centres undefined)	.	.	1	.	.	.	.

Bioassay records from PubChem BioAssay.
